The source of these data is ChEMBL document CHEMBL4219238, “Design, synthesis, molecular modelling and in vitro cytotoxicity analysis of novel carbamate derivatives as inhibitors of Monoacylglycerol lipase” (Bioorg Med Chem, 2018).

pIC50: −log10 of the molar value. Active and inactive are the calls of the source. The calls are words filed in the database; no cut-off is given here.

Data set [1] has as its target T1, Monoglyceride lipase (Mus musculus) (UniProt O35678).
T1 sequence (whole entry): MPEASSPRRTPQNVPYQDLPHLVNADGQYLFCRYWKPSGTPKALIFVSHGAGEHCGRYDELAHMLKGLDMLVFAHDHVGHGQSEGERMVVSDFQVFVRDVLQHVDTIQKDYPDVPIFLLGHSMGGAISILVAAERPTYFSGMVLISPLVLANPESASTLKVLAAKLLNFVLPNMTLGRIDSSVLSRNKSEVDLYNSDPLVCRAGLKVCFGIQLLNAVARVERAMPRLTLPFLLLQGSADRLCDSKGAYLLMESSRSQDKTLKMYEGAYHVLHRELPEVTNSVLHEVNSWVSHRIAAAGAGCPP
The experiment in a line: Inhibition of MAGL in mouse B16-F10 intact cells at 10 uM using 7-HRA as substrate preincubated for 6 hrs followed by substrate addition by fluorescence assay. It counts as cell-based. The gist of the method:
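Intact B16-F10 cells cultured 6 h with compound or DMSO, homogenised 30 min at 4 °C in lysis buffer and spun 1,500 × g 5 min. 1 μg lysate assayed with 10 μM 7-HRA (ex 571/em 588 nm); 5-min values reported; mean ± SEM, n = 3.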

The test system of data set [2] is MCF7. The experiment in a line: Induction of apoptosis in human MCF7 cells assessed as live cells at 10 uM after 48 hrs by Annexin V-FITC/propidium iodide staining based flow cytometry (reference value: 82.58%). Format: functional. The method, boiled down:
(§1)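 HEK293T (DMEM with 10% FBS) or MCF7 (DMEM/Ham's F-12 1:1, 10% FBS) cells treated 48 h with 10 μM compound or DMSO. Staining with Alexa Fluor 488 annexin V plus 5 μg/ml PI in HEPES/NaCl/CaCl2 binding buffer; 10,000 cells per sample read by flow cytometry; n = 3, mean ± S.E.M.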
In general terms: A flow cytometer gives signals particle by particle.

The subject of data set [3] is B16-F10. In words: Induction of apoptosis in mouse B16F10 cells assessed as necrotic cells at 10 uM after 48 hrs by Annexin V-FITC/propidium iodide staining based flow cytometry (reference value: 2.62%). It counts as functional.
Data set [4] concerns MCF7. In words: Induction of apoptosis in human MCF7 cells at 10 uM after 48 hrs by Annexin V-FITC/propidium iodide staining based flow cytometry. It counts as functional, cell-based. The gist of the method:
as §1

In data set [5] the test system is B16-F10. The experiment in a line: Induction of apoptosis in mouse B16F10 cells assessed as necrotic cells at 35 nM after 48 hrs by Annexin V-FITC/propidium iodide staining based flow cytometry (reference value: 5.48%). It counts as functional.
Data set [6] concerns B16-F10. The experiment in a line: Effect on ABHD12 mRNA expression in mouse B16F10 cells by RT-PCR method. It counts as functional.
The test system of data set [7] is B16-F10. The experiment in a line: Induction of apoptosis in mouse B16F10 cells assessed as early apoptotic cells at 75 nM after 48 hrs by Annexin V-FITC/propidium iodide staining based flow cytometry (reference value: 1.43%). It counts as functional.
Data set [8] in a line: Induction of apoptosis in HEK293T cells assessed as live cells at 10 uM after 48 hrs by Annexin V-FITC/propidium iodide staining based flow cytometry (reference value: 82.43%). Conditions: human, read-out: Activity. It counts as cell-based, HEK-293T. The gist of the method: as §1
Data set [9] concerns B16-F10. The experiment in a line: Induction of apoptosis in mouse B16F10 cells assessed as late apoptotic cells at 10 uM after 48 hrs by Annexin V-FITC/propidium iodide staining based flow cytometry (reference value: 7.39%). It counts as functional.
The test system of data set [10] is MCF7. In words: Induction of apoptosis in human MCF7 cells at 10 uM after 48 hrs in presence of MAGL inhibitor JZL184 by Annexin V-FITC/propidium iodide staining based flow cytometry. It counts as functional, cell-based.
Data set [11] has as its system B16-F10. The experiment in a line: Induction of apoptosis in mouse B16F10 cells assessed as late apoptotic cells at 35 nM after 48 hrs by Annexin V-FITC/propidium iodide staining based flow cytometry (reference value: 13.54%). It counts as functional.
In data set [12] the test system is B16-F10. In words: Induction of apoptosis in mouse B16F10 cells assessed as early apoptotic cells at 10 uM after 48 hrs by Annexin V-FITC/propidium iodide staining based flow cytometry (reference value: 1.75%). It counts as functional.
Data set [13] concerns B16-F10. In words: Antiproliferative activity against mouse B16F10 cells at 35 to 75 nM after 48 hrs by Cyto Tracker red dye based flow cytometry. Format: functional, cell-based. The method, boiled down: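 B16-F10 cells (Iscove's medium, 10% heat-inactivated FBS, 37 °C, 5% CO2) exposed to compound or DMSO for 48 h, stained with CytoTrack Red 628/643 and analysed by flow cytometry. Proliferation index (average number of cells that an initial cell became) expressed as fold change over DMSO control; n = 3; one-way ANOVA with Tukey post-test.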

For another data set, the target named is T2, Monoglyceride lipase (Mus musculus, UniProt O35678).
T2 sequence (O35678 whole entry): T1 sequence (whole entry)
The experiment in a line: Inhibition of MAGL in mouse B16-F10 cells using 7-HRA as substrate preincubated for 60 mins followed by substrate addition measured every 2.5 mins for 2 hrs by fluorescence assay. Format: cell-based. Conditions: read-out: IC50.

With `O=C(Nc1cccc(-c2ccc(C(F)(F)F)cc2)c1)OCc1ccco1`, the inhibition result in data set [1] is “Active”. Besides, the Activity in the data set on MCF7 [2] stood at 60.27%; in the data set on B16-F10 [3], 14.25%; in the data set with B16-F10 [5] it was 2.62%; in the data set with B16-F10 [7], 2.44%; in the data set with B16-F10 [9], 64.08%; in the data set with B16-F10 [11] it was 29.37%. Also, the Activity with B16-F10 [12] was determined as 3.87%. The outcome in the data set with MCF7 [4], in the data set on MCF7 [10] and in the data set on B16-F10 [13] was Active. The same molecule came in with a deltaCT in the data set on B16-F10 [6] of 16.84. In addition, the viability at 48 h, 10 µM in data set [8] stood at 81.4%. On Monoglyceride lipase, the pIC50 is 4.88.

For orientation: pIC50 means the negative decadic logarithm of the IC50, by convention in mol/L.
